Measurements published in ChEMBL document CHEMBL4382263, “Spirostaphylotrichin X from a Marine-Derived Fungus as an Anti-influenza Agent Targeting RNA Polymerase PB2” (J Nat Prod, 2018).
Calls of active or inactive are those of the source. The calls are words filed in the database; no cut-off is given here.

What was measured:
Influenza A virus = test: Antiviral activity against Influenza A virus (A/PR/8/34(H1N1)) harboring neuraminidase H274Y mutant infected in MDCK cells assessed as reduction in virus-induced cytopathic effect by MTT assay; format: functional, organism-based, A/Puerto Rico/8/1934(H1N1)
Procedure, shortened: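 MTT-based cytopathic-effect reduction assay in MDCK cells. Run in triplicate; IC50 reported as mean ± SD.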

[1] = test system: Influenza A virus (A/Puerto Rico/8/1934(H1N1)); test: Inhibition of RNA polymerase in Influenza A virus (A/PR/8/34(H1N1)) infected in human 293T cells harboring pPol1-Fluc at 10 uM after 24 hrs by luciferase reporter gene assay; format: cell-based
Procedure, shortened: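 293T cells transfected with 50 ng pPolI-Fluc reporter. After 5 h, infected with PR8 at different titres for 1 h. Then given DMEM/10% FBS with 10 μM compound or 0.1% DMSO; luciferase measured in lysates after 24 h.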

CC/C=C1/C=CC(=O)[C@@H](O)[C@]12C(=O)N(OC)[C@@](C)(OC)[C@@H]2O
IC50 (Influenza A virus): 1200 nM | inhibition [1]: Active
